Assay outcomes from PubChem.
In the library only some 4% were active in any assay of this set; here they are far more common.
Yeast life ext: yeast lifespan extension; S. cerevisiae growth with nicotinamide, OD615; deaD strain in restrictive glucose medium; inhibition of the nicotinamide effect, % at 10 µM; 130,000 tested, 0.68% active; AID 775;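 active = inhibition above a set limit, placed 3 SD over the median of all compounds, cut at about 26% in these data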;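 also: 0% = nicotinamide-treated wells and 100% = cells grown without nicotinamide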
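Assay system: engineered S. cerevisiae DeaD replicative-lifespan strain, galactose-grown log-phase cells; medium: restrictive CSMM-D dextrose medium; also added: nicotinamide, 1.5 mM, co-present with compound; schedule: 48 h compound exposure at 30 °C, humidified; detection: absorbance at 615 nm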
MDM2 E3 inh: Mdm2 E3 ligase (human) inhibition; cell-based MDM2 ubiquitination luciferase reporter, 2 h; 0 = plate control, 100 = twice control, blank-subtracted; signal enhancement, % at 5 µM; 210,000 tested, 0.11% active;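 active = signal enhancement of 30% or more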;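 also: luminescence tracks abundance of the self-degrading MDM2-luciferase fusion protein; higher signal means inhibition of MDM2 E3 ligase activity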
Target sequence (Q00987 whole entry, looked up, the tested form may be a part): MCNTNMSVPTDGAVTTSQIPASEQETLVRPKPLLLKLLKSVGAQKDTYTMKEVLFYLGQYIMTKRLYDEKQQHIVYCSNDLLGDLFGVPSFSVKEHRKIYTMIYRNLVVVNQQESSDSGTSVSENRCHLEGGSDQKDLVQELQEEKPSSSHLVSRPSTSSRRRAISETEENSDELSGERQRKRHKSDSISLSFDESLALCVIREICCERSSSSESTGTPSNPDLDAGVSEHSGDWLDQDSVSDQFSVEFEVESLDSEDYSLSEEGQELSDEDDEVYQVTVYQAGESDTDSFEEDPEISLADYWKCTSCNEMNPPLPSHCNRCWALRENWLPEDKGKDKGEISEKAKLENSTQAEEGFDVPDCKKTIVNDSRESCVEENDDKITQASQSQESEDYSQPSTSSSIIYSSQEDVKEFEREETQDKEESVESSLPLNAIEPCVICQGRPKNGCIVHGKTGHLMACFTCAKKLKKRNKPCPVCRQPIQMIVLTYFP
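Assay system: stable mammalian line carrying autodegrading MDM2–luciferase fusion reporter; Input: 2000 cells in each well; Compound dosing: single-point 5 µM; Schedule: 2 h compound exposure at 37 °C; Signal: SteadyLite luciferase luminescence after 15 min room-temperature reagent incubation; Evaluation: % luminescence enhancement versus blank-corrected plate control mean; Benchmarks: plate controls and plate blanks.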
RAM network inh: blocks the yeast RAM network. 190,000 tested, 1.8% active. inhibition, % at 50 µM. S. cerevisiae dse1pr::URA3 reporter, 5-FOA growth OD615, 2 d; analog-sensitive cbk1-as2 kinase mutant strain;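 active = inhibition above a set limit, 3 SD over mean compound inhibition, cut at about 8.4% in these data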;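 also: 0% = DMSO-only wells with no growth and 100% = 10 µM 1-NA-PP1 full growth; inhibition rescues growth on 5-FOA so higher OD means more RAM inhibition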
Measles CPE: protection of cells from measles virus; 140,000 tested, 1.5% active; Measles virus-infected cells, CPE protection, absorbance; AID 841; protection (pct of control), % at 4 µM; in the data active = protection mostly above about 24%, no sharp cut-off; inactive = mostly below about 26%
Yeast growth inh: chemicals that inhibit yeast BB579 growth in restrictive medium (lifespan-shortening candidates). S. cerevisiae BB579 growth, OD615, 48 h. inhibition, % at 10 µM. 140,000 tested, 0.51% active. AID 804;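 active = inhibition above a set limit, 3 SD over the mean compound inhibition, cut at about 44% in these data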
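Test system: Saccharomyces cerevisiae DeaD strain BB579, replicative lifespan model yeast | Buffer or medium: Restrictive CSMM-D medium | Doses: One dose, 10 µM compound with 0.25% DMSO | Incubation: 48 h exposure, 30 °C | Detection: Culture absorbance at 615 nm | Control set: Amphotericin B at 10 µg/mL as positive control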
Insulin prom inh: TRM-6 insulin promoter activity inhibition. TRM-6 cells, insulin promoter-eGFP reporter, imaging; reporter expression induced with tamoxifen. 130,000 tested, 0.9% active. AID 1273. inhibition, % at 2 µM;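 active = inhibition above the mean plus 3 SD, with well images judged a real hit on visual review, cut at about 60% in these data, passing the limit was not always enough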
* = called active by the depositor; x = not tested or not shown.

SMILES	Yeast life ext	MDM2 E3 inh	RAM network inh	Measles CPE	Yeast growth inh	Insulin prom inh
CCN(CC)CCCOC(=O)c1ccc(OC)cc1O	x	-3	0	x	x	x
COc1ccccc1NC(=O)Nc1nnc(C(C)C)s1	-8	-7	0	55*	-12	x
O=C1OCC(CO)(CO)N=C1NNc1cc(Cl)ccc1Cl	-15	-2	-1	16	64*	-32
Cc1conc1NC(c1cccs1)c1ccc2cccnc2c1O (stereo not drawn)	0	-10	0	17	62*	x
COC(=O)c1cccc(S(=O)(=O)N(Cc2ccco2)Cc2cc3ccc(OC)cc3[nH]c2=O)c1	-5	-7	5	11	-14	50
O=C(CSc1ncnc2sc3c(c12)CCCC3)c1ccco1	-10	-16	0	46*	-41	39
COc1ccc(OC)c2c(C)cc(N3CCN(C(=O)c4ccc(Cl)cc4)CC3)nc12	-13	2	-1	56*	-30	-14
CC(C)=C1SC(N2CCN(c3cccc(C(F)(F)F)c3)CC2)=NC1=O	-10	30*	2	6	-39	34
CCN(CC)S(=O)(=O)c1cc(NC(=O)COC(=O)CCC(=O)c2cccs2)ccc1C	x	-4	7	x	x	-14
CC(NCC1(N2CCOCC2)CCCCC1)C(=O)Nc1ccc(Cl)cc1Cl (stereo not drawn)	x	-5	0	x	x	-29
COc1ccc(C(=O)N/C(=C\c2ccco2)C(=O)OCc2ccco2)cc1	x	-10	x	x	x	x
CCCn1nnc(NC(=O)c2cccc(Cl)c2)n1	-2	-7	1	4	-39	32
CCOC(=O)N1CCN(C(=O)CSCc2ccc(C)cc2)CC1	-1	-11	2	6	-31	47
CC(NC(=O)/C(=C/c1ccc(OC(F)F)cc1)c1ccccc1)c1ccccc1 (stereo not drawn)	17	-18	9.6*	9	-15	x
COCCNC(=O)CCCn1c(=O)c2cc(OC)c(OC)cc2n(CC(=O)NCCC2=CCCCC2)c1=O	x	11	3	x	x	75*
CCOC(=O)C1=C(c2ccccc2)N=c2s/c(=C\c3ccco3)c(=O)n2C1c1cccs1 (stereo not drawn)	3	4	5	10	-38	x
Cc1cc(NS(=O)(=O)c2ccc(CC(C)C)cc2)no1	50*	-6	0	9	-39	-33
CC(C)(C)NC(=O)C(c1cccs1)N(CC1CCCO1)C(=O)c1ccc(-c2ccccc2)[nH]1 (stereo not drawn)	-3	-19	5	16	-31	-30
Cc1ccn2cc(CNS(=O)(=O)c3cccs3)nc2c1	x	-1	x	x	x	x
COC(=O)c1c(-c2ccc(F)cc2)csc1NC(=O)C1CCCO1 (stereo not drawn)	x	10	0	x	x	x
Cc1ccc(S(=O)(=O)ON2C(=O)c3cccc4cccc(c34)C2=O)cc1	34*	-9	2	26	-39	-7
O=C(CCSc1ccccc1)NCc1cccnc1	0	x	0	26	-4	10
NS(=O)(=O)c1ccc(NC(=O)c2ccc(CNS(=O)(=O)c3cc(C(F)(F)F)ccc3Cl)cc2)cc1	x	7	2	x	x	x
Cn1nnnc1SCC(=O)Nc1cc(S(=O)(=O)N2CCCC2)ccc1Cl	x	-6	0	x	x	18
CCOc1ccc(NC(=O)CCn2c(=O)[nH]c3ccsc3c2=O)cc1	-8	-4	0	28	6	-17
SMILES	Yeast life ext	MDM2 E3 inh	RAM network inh	Measles CPE	Yeast growth inh	Insulin prom inh
O=S(=O)(NCc1cccnc1)c1ccccc1	2	-22	1	7	-6	27
Cc1nn(-c2ccccc2)c2nc(C(F)(F)F)[nH]c(=O)c12	-2	-7	-1	41*	7	x
Oc1ccc(NCc2ccccc2OCc2ccccc2)cc1	12	0	1	41*	-31	12
CCOC(=O)c1ccccc1NS(=O)(=O)c1ccc(S(=O)(=O)N2CCCC2)cc1	2	7	10*	17	-32	x
O=C(Nc1nc(-c2ccccn2)cs1)c1ccc(Cl)s1	-13	-2	-1	0	95*	x
CCOC(=O)c1c(CN2CCOCC2)n(-c2ccccc2)c2cc(Br)c(OC)cc12	-12	x	1	0	-38	-6
O=C(CSc1nc2ccccc2o1)Nc1ccccc1N1CCOCC1	-13	-26	2	48*	-36	53
Cc1cc(C(=O)N/N=C/C=C/c2ccc3c(c2)OCO3)n[nH]1	-22	-15	0	25*	-9	3
c1csc(-c2noc(CN3CCc4sccc4C3)n2)c1	x	-5	1	x	x	x
O=C(O)c1nn(CCOc2cccc(Cl)c2)c(=O)c2ccccc12	x	3	8.8*	x	x	x
c1ccc(-c2cccc(-c3ccccn3)n2)nc1	-29	-14	-1	5	99*	x
CCN(CC)c1ccc(NC(=O)c2ccccc2)cc1S(=O)(=O)Nc1ccccc1OC	-2	-1	1	45*	-10	5
O=C(NCCO)c1ccc(Oc2ccc(C(F)(F)F)cc2[N+](=O)[O-])cc1	x	-8	1	x	x	0
Cc1ccc2nc(NC(=O)CSc3nnc(C)c(=O)n3N)sc2c1	1	-5	8.9*	8	-28	25
CCc1ccc(/C(C)=N\Nc2ccc([N+](=O)[O-])cc2)cc1	-4	-1	5	5	-36	-63
COC(=O)[C@H](C)NC(=O)NC1CCCc2ccccc21 (stereo partly drawn)	-6	-9	1	56*	-11	x
CC1=CC(C)(C)N(S(=O)(=O)c2ccc(C)cc2)c2ccccc21	12	-9	8.7*	-1	-37	18
O=S(=O)(c1cccc(NC(=S)Nc2ccc(Br)cc2Cl)c1)N1CCOCC1	-8	-13	0	5	-20	12
CCN(CC)S(=O)(=O)c1ccc2c(c1)N(CC(=O)Nc1cccnc1Cl)C(=O)CO2	x	0	2	x	x	14
CCN(CC)C(=O)c1ccc(NS(=O)(=O)c2ccccc2)cc1	-5	7	3	9	-29	100*
COc1ccc(CCNC(=O)CCc2ccc(S(=O)(=O)NC(C)C)cc2)cc1	-3	-90	1	7	5	71*
C=C(C)COc1ccc(-c2[nH]ncc2-c2ccc(OC)cc2)c(O)c1	x	-9	x	x	x	x
COc1cccc(NC(=O)c2cc(C(=O)Nc3cccc(OC)c3)n(C)n2)c1	6	-15	11*	24	-60	29
O=S(=O)(CCc1ccncc1)C1Cc2cccc3cccc1c23 (stereo not drawn)	x	-9	x	x	x	x
COc1ccc(CNC(=O)COC(=O)Cc2ccc(Cl)cc2Cl)cc1	-3	-8	11*	10	-28	x
SMILES	Yeast life ext	MDM2 E3 inh	RAM network inh	Measles CPE	Yeast growth inh	Insulin prom inh
Cc1cc(C)nc(SCc2cc(=O)c(OC(=O)c3ccc(Br)o3)co2)n1	49*	x	-1	22	-42	37
COCCNC(=O)C1(C)C=CC2(CCCCC2)N1C(=O)c1ccccc1 (stereo not drawn)	3	x	0	22*	-53	-100
COc1ccc(S(=O)(=O)N2CCN(C(=O)c3ccco3)CC2)cc1OC	-12	-12	0	57*	20	8
CCOc1cc(C2C3=C(CC(C)(C)CC3=O)Nc3n[nH]c(C)c32)ccc1O (stereo not drawn)	x	-11	-1	x	x	-82
CC(C)(C)C(=O)Nc1ccc(S(=O)(=O)c2ccc(NC(=O)C(C)(C)C)cc2)cc1	-6	-21	3	19	-2	75*
CC(=O)NC(=S)Nc1sc2c(c1C(N)=O)CCC(C)C2 (stereo not drawn)	x	25	1	x	x	x
